Calls of active or inactive are those of the source. No cut-off for these calls is given here.
What was measured:
[1] = test system: HeLa; assay: Cytotoxicity against human HeLa cells assessed as reduction in cell viability after 72 hrs by MTT assay; format: functional, cell-based
Outline: (§1)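 HeLa and MCF7 cells in log phase were seeded for 24 h, then exposed to a range of ligand concentrations for 72 h. MTT (5 mg/ml stock) was added for 4 h, formazan dissolved in DMSO, and absorbance read at 570 nm. Three independent experiments in triplicate, mean ± SD.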

[2] = test system: Quadruplex DNA; assay: Stabilization of VEGF G-quadruplex DNA in human HeLa cells assessed as decrease in VEGF mRNA level after 24 hrs by RT-PCR method; format: cell-based
Outline: (§2)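 HeLa cells exposed to increasing ligand concentrations (5 and 10 µM named) for 24 h, with DMSO-treated cells as control. Total RNA was extracted with TRI reagent and DNase I-treated. c-MYC and VEGF transcripts were quantified by qRT-PCR, normalized to GAPDH, and expressed as relative fold change.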

[3] = test system: Quadruplex DNA; assay: Binding affinity to human c-Myc G-quadruplex DNA at 0.6 uM after 5 mins in presence of KCl by fluorescence spectroscopic method; format: nucleic-acid assay
Outline: (§3)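 Fluorescence titration at 25 °C with 0.6 µM ligand in 10 mM Tris-HCl pH 7.4, 100 mM KCl, 0.1 mM EDTA. Preformed G4 DNA was added stepwise, with 5 min incubation before each spectrum. Excitation 330 nm; emission 350–550 nm, slit 5 nm.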

[4] = test system: Quadruplex DNA; assay: Binding affinity to human VEGF G-quadruplex DNA assessed as stabilization of parallel stranded topology after 5 mins in presence of KCl by CD spectroscopic method; format: nucleic-acid assay
Outline: (§4)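 CD spectra of 5 µM G4 DNA in 10 mM Tris-HCl pH 7.4, 100 mM KCl, 0.1 mM EDTA, with or without ligand. Mixtures were heated 95 °C for 5 min and slowly cooled to room temperature. Recorded 200–400 nm at 25 °C, 100 nm/min, 2 s response, 1 cm cell; average of three scans.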

[5] = test system: MCF7; assay: Cytotoxicity against human MCF7 cells assessed as reduction in cell viability after 72 hrs by MTT assay; format: functional, cell-based; outline: as §1
[6] = target: Telomerase reverse transcriptase (Homo sapiens, UniProt O14746); assay: Inhibition of telomerase (unknown origin) by TRAP-LIG assay
Outline: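 Telomerase activity measured by modified TRAP-LIG assay across ligand concentrations of 0.01 to 2 µM (11 levels). Positive and negative controls included. Inhibition was judged from the intensity and number of telomeric ladder bands.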

[7] = test system: Quadruplex DNA; assay: Binding affinity to human c-Kit2 G-quadruplex DNA assessed as change in melting temperature in presence of KCl by CD spectroscopic method; format: nucleic-acid assay
Outline: (§5)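 CD melting of 5 µM G4 DNA in 10 mM Tris-HCl pH 7.4, 25 mM KCl, 0.1 mM EDTA. Ligand was present during folding (heating, slow cooling). Spectra 200–400 nm over 20–96 °C in 2 °C steps, buffer blank subtracted. Tm was taken from normalized ellipticity at the positive maximum (262 nm for promoter G4s). ΔTm = ligand-bound minus DNA alone; average of two independent experiments.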

[8] = test system: Quadruplex DNA; assay: Binding affinity to human c-Kit1 G-quadruplex DNA at 0.6 uM after 5 mins in presence of KCl by fluorescence spectroscopic method; format: nucleic-acid assay; outline: as §3
[9] = test system: Quadruplex DNA; assay: Binding affinity to human c-Kit1 G-quadruplex DNA assessed as change in melting temperature in presence of KCl by CD spectroscopic method; format: nucleic-acid assay; outline: as §5
[10] = target: Quadruplex DNA; assay: Displacement of thiazole orange from human VEGF G-quadruplex DNA after 5 mins in presence of KCl by fluorescence assay; format: nucleic-acid assay
Outline: (§6)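 Thiazole orange displacement from a G4 DNA–TO complex (1 µM TO + 0.5 µM G4 DNA) in 10 mM Tris-HCl pH 7.4, 100 mM KCl, 0.1 mM EDTA. Ligand was added in increasing steps, with 5 min incubation each. Fluorescence read at ex 501/em 531 nm; % displacement = 100 − (Ft/F0 × 100). DC50 is the ligand concentration giving 50% displacement, read from plots; average of two independent experiments.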

[11] = test system: Quadruplex DNA; assay: Binding affinity to human c-Myc G-quadruplex DNA assessed as change in melting temperature in presence of KCl by CD spectroscopic method; format: nucleic-acid assay; outline: as §5
[12] = test system: Quadruplex DNA; assay: Binding affinity to human 77-mer c-Myc G-quadruplex DNA assessed as inhibition of Taq DNA polymerase-mediated DNA synthesis by measuring generation of premature chain termination products using 32P-labeled primer after 30 mins by polymerase stop assay; format: nucleic-acid assay
Outline: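 Template of 10 nM single-stranded 77-mer c-MYC with the G-quadruplex-forming sequence, annealed to 32P-labeled plus cold primer (15 nM) in Tris-HCl pH 7.4 with 5 mM KCl. Annealing was 95 °C for 5 min then slow cooling, with ligand added before annealing. Extension with Taq polymerase (5 mM MgCl2, 0.5 mM DTT, 0.2 mM dNTPs) ran 30 min at 48 or 40 °C. Products were resolved on 15% urea denaturing PAGE and read by phosphorimaging.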

[13] = test system: Quadruplex DNA; assay: Stabilization of VEGF G-quadruplex DNA in human HeLa cells assessed as decrease in VEGF mRNA level at 5 uM after 24 hrs by RT-PCR method relative to control; format: cell-based; set-up: scale not given: the % may be the effect or the level left; outline: as §2
[14] = test system: Quadruplex DNA; assay: Binding affinity to human telomeric G-quadruplex DNA at 0.6 uM after 5 mins in presence of KCl by fluorescence spectroscopic method; format: nucleic-acid assay; outline: as §3
[15] = test system: Quadruplex DNA; assay: Binding affinity to human VEGF G-quadruplex DNA assessed as change in melting temperature in presence of KCl by CD spectroscopic method; format: nucleic-acid assay; outline: as §5
[16] = target: Quadruplex DNA; assay: Displacement of thiazole orange from human c-Kit1 G-quadruplex DNA after 5 mins in presence of KCl by fluorescence assay; format: nucleic-acid assay; outline: as §6
[17] = test system: Quadruplex DNA; assay: Binding affinity to human c-Kit2 G-quadruplex DNA assessed as stabilization of parallel stranded topology after 5 mins in presence of KCl by CD spectroscopic method; format: nucleic-acid assay; outline: as §4
[18] = test system: Calf thymus DNA; assay: Displacement of thiazole orange from calf thymus duplex DNA after 5 mins in presence of KCl by fluorescence assay; format: nucleic-acid assay, Bos taurus
[19] = test system: Quadruplex DNA; assay: Stabilization of VEGF G-quadruplex DNA in human HeLa cells assessed as decrease in VEGF mRNA level at 10 uM after 24 hrs by RT-PCR method relative to control; format: cell-based; set-up: scale not given: the % may be the effect or the level left; outline: as §2
[20] = test system: Quadruplex DNA; assay: Induction of conformational changes in human Bcl2 G-quadruplex DNA assessed as inversion from potassium ion stabilized hybrid type mixed parallel/antiparallel G-quadruplex to stable telomere parallel-stranded G-quadruplex after 5 mins in presence of KCl by CD spectroscopic method; format: nucleic-acid assay; outline: as §4
[21] = target: Quadruplex DNA; assay: Displacement of thiazole orange from human Bcl2 G-quadruplex DNA after 5 mins in presence of KCl by fluorescence assay; format: nucleic-acid assay; outline: as §6
[22] = target: Quadruplex DNA; assay: Displacement of thiazole orange from human telomeric G-quadruplex DNA after 5 mins in presence of KCl by fluorescence assay; format: nucleic-acid assay; outline: as §6
[23] = test system: HeLa; assay: Effect on GADPH mRNA level in human HeLa cells assessed as decrease in VEGF mRNA level at 2.5 to 10 uM after 24 hrs by RT-PCR method; format: cell-based
[24] = test system: Quadruplex DNA; assay: Binding affinity to human Bcl2 G-quadruplex DNA at 0.6 uM after 5 mins in presence of KCl by fluorescence spectroscopic method; format: nucleic-acid assay; outline: as §3

Sequence of Telomerase reverse transcriptase (O14746 whole entry): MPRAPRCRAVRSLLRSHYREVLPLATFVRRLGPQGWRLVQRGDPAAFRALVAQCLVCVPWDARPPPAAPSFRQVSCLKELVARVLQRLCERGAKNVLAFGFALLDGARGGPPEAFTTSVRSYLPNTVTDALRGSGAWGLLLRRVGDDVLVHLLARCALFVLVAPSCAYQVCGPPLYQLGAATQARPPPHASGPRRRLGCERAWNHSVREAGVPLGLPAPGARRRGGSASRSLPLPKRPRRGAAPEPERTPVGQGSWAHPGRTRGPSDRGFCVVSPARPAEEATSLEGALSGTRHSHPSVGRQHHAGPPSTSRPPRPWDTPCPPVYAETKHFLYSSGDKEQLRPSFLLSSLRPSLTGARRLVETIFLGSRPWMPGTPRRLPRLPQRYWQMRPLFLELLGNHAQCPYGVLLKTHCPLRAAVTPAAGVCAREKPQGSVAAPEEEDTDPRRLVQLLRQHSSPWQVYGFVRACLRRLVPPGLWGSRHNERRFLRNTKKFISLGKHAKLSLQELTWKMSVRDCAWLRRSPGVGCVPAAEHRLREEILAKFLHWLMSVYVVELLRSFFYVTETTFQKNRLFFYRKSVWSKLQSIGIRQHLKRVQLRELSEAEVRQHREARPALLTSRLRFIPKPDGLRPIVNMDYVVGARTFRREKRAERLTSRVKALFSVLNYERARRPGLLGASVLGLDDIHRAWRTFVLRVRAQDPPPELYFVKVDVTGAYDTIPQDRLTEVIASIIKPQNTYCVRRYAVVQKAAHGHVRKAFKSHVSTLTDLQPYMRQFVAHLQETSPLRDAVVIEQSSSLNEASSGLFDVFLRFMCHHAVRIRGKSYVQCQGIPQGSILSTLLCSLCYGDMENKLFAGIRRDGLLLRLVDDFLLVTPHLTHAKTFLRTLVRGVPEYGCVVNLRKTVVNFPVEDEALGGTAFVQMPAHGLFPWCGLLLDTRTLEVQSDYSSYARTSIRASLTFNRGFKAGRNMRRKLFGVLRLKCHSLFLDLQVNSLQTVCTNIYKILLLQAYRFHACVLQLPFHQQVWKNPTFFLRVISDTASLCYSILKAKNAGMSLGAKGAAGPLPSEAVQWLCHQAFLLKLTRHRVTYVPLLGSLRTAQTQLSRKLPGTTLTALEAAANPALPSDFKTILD

For CN(C)CCCCn1c2ccc(-c3nc4ccc(N5CCN(CCO)CC5)cc4[nH]3)cc2c2cc(-c3nc4ccc(N5CCN(CCO)CC5)cc4[nH]3)ccc21, the Activity [1] was “Dose-dependent effect”, the IC50 [1] was 8.29 µM and the Activity [2] was “Dose-dependent effect”. For the same compound, the Activity [3] was “Active”, the Activity [4] was “Active” and the Activity [5] was “Dose-dependent effect”. The IC50 ([5]; MCF7, 72 h) was 11.4 µM, the IC50 [6] was 0.3 µM and the inhibition [6] was “Dose-dependent effect”. The ΔTm [7] was 23.3 °C, the Activity [8] was “Active” and the ΔTm [9] was 24.7 °C. For the same compound, the DC50 [10] was 0.78 µM, the ΔTm [11] was 7.35 °C and the Activity [12] was “Dose-dependent effect”. The Activity [13] was 44%, the Activity [14] was “Active” and the ΔTm [15] was 11.3 °C. The DC50 [16] was 0.86 µM, the Activity [17] was “Active” and the DC50 [18] was 6.94 µM. The Activity [19] was 68%, the Activity [20] was “Active” and the DC50 [21] was 1.39 µM. For the same compound, the DC50 [22] was 1.13 µM, the Activity [23] was “Non-Toxic” and the Activity [24] was “Active”.
